Test results taken from ChEMBL document CHEMBL4024716, “Pronounced anti-proliferative activity and tumor cell selectivity of 5-alkyl-2-amino-3-methylcarboxylate thiophenes” (Eur J Med Chem, 2017).

Experiments:
[1] = Drug uptake in cytoplasm of human PC3 cells at 10 uM measured immediately by confocal fluorescence microscopic method; assay type: ADME
[2] = Drug uptake in cytoplasm of human HeLa cells at 10 uM measured immediately by confocal fluorescence microscopic method; assay type: ADME, cell-based
[3] = Drug uptake in nucleus of human HeLa cells at 10 uM measured immediately by confocal fluorescence microscopic method; assay type: ADME, cell-based
[4] = Drug uptake in nucleus of human CEM cells at 10 uM measured after incubation by confocal fluorescence microscopic method; assay type: ADME, cell-based
[5] = Drug uptake in cytoplasm of human CEM cells at 10 uM measured immediately by confocal fluorescence microscopic method; assay type: ADME
[6] = Drug uptake in nucleus of human HeLa cells at 10 uM measured after incubation by confocal fluorescence microscopic method; assay type: ADME, cell-based
[7] = Drug uptake in nucleus of human CEM cells at 10 uM measured immediately by confocal fluorescence microscopic method; assay type: ADME, cell-based
[8] = Drug uptake in nucleus of human PC3 cells at 10 uM measured immediately by confocal fluorescence microscopic method; assay type: ADME, cell-based
[9] = Drug uptake in nucleus of human PC3 cells at 10 uM measured after incubation by confocal fluorescence microscopic method; assay type: ADME, cell-based
HeLa [10] = experiment: Selectivity ratio of IC50 for human HeLa cells to IC50 for human PC3 cells; assay type: functional
Huh-7 = experiment: Cytotoxicity against human HuH7 cells after 72 to 96 hrs by coulter counter method; assay type: functional, cell-based
MOLT-4 = experiment: Cytotoxicity against human MOLT4 cells after 72 to 96 hrs by coulter counter method; assay type: functional, cell-based
Raji = experiment: Cytotoxicity against human Raji cells after 72 to 96 hrs by coulter counter method; assay type: functional, cell-based
CAKI-1 = experiment: Cytotoxicity against human Caki1 cells after 72 to 96 hrs by coulter counter method; assay type: functional, cell-based
PC-3 = experiment: Cytotoxicity against human PC3 cells after 72 to 96 hrs by coulter counter method
[11] = Selectivity ratio of IC50 for human Raji cells to IC50 for human CEM cells; assay type: functional
HeLa [12] = experiment: Cytotoxicity against human HeLa cells after 72 to 96 hrs by coulter counter method; assay type: functional, cell-based
CCRF-CEM = experiment: Cytotoxicity against human CEM cells after 72 to 96 hrs by coulter counter method
[13] = Drug uptake in early endosome of human PC3 cells co-expressing RFP at 10 uM by confocal microscopic analysis; assay type: ADME
In short: (§1)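 Cells were transduced with BacMam baculovirus (50 particles/cell) for 16–24 h to express organelle-targeted RFP (Golgi, lysosomes, early/late endosomes, mitochondria, ER). After two phenol red-free DMEM rinses, 10 μM NBD-labelled compound was added, and red and green signals were imaged immediately by confocal microscopy.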

[14] = Drug uptake in endoplasmic reticulum of human PC3/TJ191 cells co-expressing RFP at 10 uM by confocal microscopic analysis; assay type: ADME
[15] = Drug uptake in late endosome of human PC3/TJ191 cells co-expressing RFP at 10 uM by confocal microscopic analysis; assay type: ADME
[16] = Drug uptake in mitochondria of human PC3/TJ191 cells co-expressing RFP at 10 uM by confocal microscopic analysis; assay type: ADME
[17] = Drug uptake in golgi apparatus of human PC3 cells co-expressing RFP at 10 uM by confocal microscopic analysis; assay type: ADME; in short: as §1
[18] = Drug uptake in lysosomes of human PC3/TJ191 cells co-expressing RFP at 10 uM by confocal microscopic analysis; assay type: ADME, Lysosome
[19] = Drug uptake in lysosomes of human PC3 cells co-expressing RFP at 10 uM by confocal microscopic analysis; assay type: ADME, Lysosome; in short: as §1
[20] = Drug uptake in nucleus of human PC3 cells co-expressing RFP at 10 uM by confocal microscopic analysis; assay type: ADME, cell-based; in short: as §1
[21] = (§2) Drug uptake in nucleus of human PC3/TJ191 cells co-expressing RFP at 10 uM by confocal microscopic analysis; assay type: ADME
[22] = Drug uptake in golgi apparatus of human PC3/TJ191 cells co-expressing RFP at 10 uM by confocal microscopic analysis; assay type: ADME
[23] = as §2; assay type: ADME; remark: listed apart in the source
[24] = Drug uptake in nuclear membrane of human PC3 cells co-expressing RFP at 10 uM by confocal microscopic analysis; assay type: ADME, cell membranes; in short: as §1
[25] = Drug uptake in late endosome of human PC3 cells co-expressing RFP at 10 uM by confocal microscopic analysis; assay type: ADME; in short: as §1
[26] = Drug uptake in early endosome of human PC3/TJ191 cells co-expressing RFP at 10 uM by confocal microscopic analysis; assay type: ADME
[27] = Drug uptake in mitochondria of human PC3 cells co-expressing RFP at 10 uM by confocal microscopic analysis; assay type: ADME; in short: as §1
[28] = Drug uptake in endoplasmic reticulum of human PC3 cells co-expressing RFP at 10 uM by confocal microscopic analysis; assay type: ADME; in short: as §1
[29] = Drug uptake in nuclear membrane of human PC3/TJ191 cells co-expressing RFP at 10 uM by confocal microscopic analysis; assay type: ADME, cell membranes

COC(=O)c1cc(CCCCCCCNS(=O)(=O)c2cccc3c(N(C)C)cccc23)sc1N
Drug uptake [1]: Active | Drug uptake [2]: Active | Drug uptake [3]: Not Active | Drug uptake [4]: Not Active | Drug uptake [5]: Active | Drug uptake [6]: Not Active | Drug uptake [7]: Not Active | Drug uptake [8]: Not Active | Drug uptake [9]: Not Active

CCc1cc(C(=O)OC)c(N)s1
Ratio IC50 (HeLa [10]): 6.7 | IC50 (Huh-7): 84 µM | IC50 (MOLT-4): 29 µM | IC50 (Raji): > 250 µM | IC50 (CAKI-1): 92 µM | IC50 (PC-3): 27 µM | Ratio IC50 [11]: >1.4

CCCc1cc(C(=O)OC)c(N)s1
Ratio IC50 (HeLa [10]): 18 | IC50 (Huh-7): 2.5 µM | IC50 (HeLa [12]): 61 µM | IC50 (MOLT-4): 2.1 µM | IC50 (Raji): 104 µM | IC50 (CAKI-1): 5.4 µM | IC50 (CCRF-CEM): 6.9 µM | IC50 (PC-3): 3.4 µM | Ratio IC50 [11]: 16

COC(=O)c1cc(CCCCCCCNc2ccc([N+](=O)[O-])c3nonc23)sc1N
Drug uptake [1]: Active | Drug uptake [13]: Not Active | Drug uptake [14]: Active | Drug uptake [15]: Not Active | Drug uptake [16]: Not Active | Drug uptake [17]: Not Active | Drug uptake [18]: Not Active | Drug uptake [19]: Not Active | Drug uptake [20]: Active | Drug uptake [21]: Active | Drug uptake [22]: Not Active | Drug uptake [23]: Active | Drug uptake [24]: Active | Drug uptake [25]: Not Active | Drug uptake [26]: Not Active | Drug uptake [27]: Active | Drug uptake [8]: Not Active | Drug uptake [28]: Active | Drug uptake [29]: Active
